Measurements reported in ChEMBL document CHEMBL1938247, “Synthesis and evaluation of inhibitors of bacterial drug efflux pumps of the major facilitator superfamily” (2011).
In brackets after ≈: the same amount, converted by molar mass. Activity calls are given as the source filed them. The rule behind the calls is not given here. Where a SMILES comes first, the peptide text is derived from it. [ ]: non-standard residue; d: D form. The star is where a group is joined. ξ: configuration not given here. ξhPhe = NC(CCc1ccccc1)C(=O)O; βNA = c1ccc2cc(N*)ccc2c1

Key:
Streptomyces coelicolor [1] = assay: Antibacterial activity against Streptomyces coelicolor at 25 ug/mL after 48 hrs; type: functional, organism-based
Method in brief: (§1)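 Strains: wild-type S. coelicolor, or PCR-targeted null mutants lacking cmlR1, cmlR2 or both. Inhibitors HPLC-purified before testing; inhibitor alone at 25 μg/mL also checked for intrinsic toxicity.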

Streptomyces coelicolor [2] = assay: Potentiation of chloramphenicol-induced antibacterial activity against Streptomyces coelicolor at 25 ug/mL after 48 hrs relative to control; type: functional
Method in brief: (§2)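 1 μL of a 10⁸ cfu/μL spore stock patched per plate; incubated at 30 °C. Strains: wild-type S. coelicolor, or PCR-targeted null mutants lacking cmlR1, cmlR2 or both. Reference efflux inhibitor MC-207,110 (Phe-Arg-β-naphthylamide) tested at the same 25 μg/mL.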

Streptomyces coelicolor [3] = assay: Antibacterial activity against Streptomyces coelicolor after 48 hrs; type: functional
Streptomyces coelicolor [4] = assay: Antibacterial activity against cmlR1 and cmlR2-deficient Streptomyces coelicolor at 25 ug/mL after 48 hrs; type: functional, organism-based; method in brief: as §1
Streptomyces coelicolor [5] = assay: Potentiation of chloramphenicol-induced antibacterial activity against cmlR2-deficient Streptomyces coelicolor at 25 ug/mL after 48 hrs relative to control; type: functional; method in brief: as §2
Streptomyces coelicolor [6] = assay: Antibacterial activity against cmlR1-deficient Streptomyces coelicolor at 25 ug/mL after 48 hrs; type: functional, organism-based; method in brief: as §1
Streptomyces coelicolor [7] = assay: Potentiation of chloramphenicol-induced antibacterial activity against cmlR1 and cmlR2-deficient Streptomyces coelicolor at 25 ug/mL after 48 hrs relative to control; type: functional; method in brief: as §2
Streptomyces coelicolor [8] = assay: Inhibition of cmlR2 overexpressed in Streptomyces coelicolor assessed as potentiation of chloramphenicol-induced antibacterial activity measuring reduction in MIC of chloramphenicol at 25 ug/mL after 48 hrs relative to control
Method in brief: (§3)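 The cmlR1/cmlR2 double-null S. coelicolor strain was engineered to over-express cmlR1 or cmlR2 from a strong constitutive promoter. Spores (1 μL of a 10⁸ cfu/μL stock) were patched on Difco nutrient agar with 25 μg/mL inhibitor and varying chloramphenicol, then incubated at 30 °C. The chloramphenicol MIC (μg/mL) was read, and fold-potentiation was taken relative to the MIC without inhibitor.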

Streptomyces coelicolor [9] = assay: Antibacterial activity against Streptomyces coelicolor overexpressing cmlR2 at 25 ug/mL after 48 hrs; type: functional, organism-based
Method in brief: (§4)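 Host strains were the cmlR1/cmlR2 double-null S. coelicolor carrying cmlR1 or cmlR2 under a strong constitutive promoter, selected for hygromycin resistance. Growth was checked on Difco nutrient agar containing 25 μg/mL test compound alone, with plates kept at 30 °C.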

Streptomyces coelicolor [10] = assay: Potentiation of chloramphenicol-induced antibacterial activity against cmlR1-deficient Streptomyces coelicolor at 25 ug/mL after 48 hrs relative to control; type: functional; method in brief: as §2
Streptomyces coelicolor [11] = assay: Antibacterial activity against cmlR2-deficient Streptomyces coelicolor at 25 ug/mL after 48 hrs; type: functional, organism-based; method in brief: as §1
Streptomyces coelicolor [12] = assay: Inhibition of cmlR1 overexpressed in Streptomyces coelicolor assessed as potentiation of chloramphenicol-induced antibacterial activity measuring reduction in MIC of chloramphenicol at 25 ug/mL after 48 hrs relative to control; method in brief: as §3
Streptomyces coelicolor [13] = assay: Potentiation of chloramphenicol-induced antibacterial activity against Streptomyces coelicolor at 25 ug/mL after 48 hrs relative to MC-207,110; type: functional; method in brief: as §2
Streptomyces coelicolor [14] = assay: Antibacterial activity against Streptomyces coelicolor overexpressing cmlR1 at 25 ug/mL after 48 hrs; type: functional, organism-based; method in brief: as §4

SMILES | Activity (Streptomyces coelicolor [1]) | MIC (Streptomyces coelicolor [3]) [µg/mL] | Activity (Streptomyces coelicolor [2]) | also measured
NCCC[C@@H](N)C(=O)NC(CCc1ccccc1)C(=O)Nc1ccc2ccccc2c1 (mixture of isomers) | inactive | 10 |  | fold change (FC) (Streptomyces coelicolor [2]): 6.5
NCCC[C@H](N)C(=O)NC(CCc1ccccc1)C(=O)Nc1ccc2ccccc2c1 (mixture of isomers) | inactive | 10 |  | fold change (FC) (Streptomyces coelicolor [2]): 6.5
NCCC[C@@H](N)C(=O)NC(CCc1ccccc1)C(=O)NC1CCCCC1 (stereo partly drawn) | inactive |  | inactive | 
CC(C)(C)NC(=O)C(CCc1ccccc1)NC(=O)[C@H](N)CCCN (stereo partly drawn) | inactive |  | inactive | 
NCCC[C@H](N)C(=O)N[C@@H](CCc1ccccc1)C(=O)Nc1ccc2ccccc2c1 | inactive | 11 (≈ 26.3 µM) |  | fold change (FC) (Streptomyces coelicolor [2]): 5.9
NCCC[C@@H](N)C(=O)NC(C(=O)Nc1ccc2ccccc2c1)c1ccc([N+](=O)[O-])cc1 (stereo partly drawn) | inactive |  | Active | 
N=C(N)NCCC[C@H](NC(=O)[C@@H](N)Cc1ccccc1)C(=O)Nc1ccc2ccccc2c1 [PABETAN] (H-Phe-Arg-βNA) | inactive | 25 (≈ 56 µM) |  | fold change (FC) (Streptomyces coelicolor [2]): 2.6
NCCC[C@H](N)C(=O)NC(CCc1ccccc1)C(=O)Nc1cnc2ccccc2c1 (mixture of isomers) | inactive | > 40 |  | 
CN(C(=O)[C@H](N)CCCN)C(CCc1ccccc1)C(=O)Nc1ccc2ccccc2c1 (stereo partly drawn) | inactive |  | Active | 
CCCCNC(=O)C(CCc1ccccc1)NC(=O)[C@H](N)CCCN (stereo partly drawn) | inactive |  | inactive | 
COc1ccc(C(NC(=O)[C@H](N)CCCN)C(=O)Nc2ccc3ccccc3c2)cc1 (stereo partly drawn) | inactive |  | Active | 
NCCC[C@@H](N)C(=O)NC(C(=O)Nc1ccc2ccccc2c1)c1ccco1 (stereo partly drawn) | inactive |  |  | 
NCCC[C@@H](N)C(=O)NC(C(=O)Nc1ccc2ccccc2c1)c1ccccc1 (stereo partly drawn) | inactive |  | Active | 
NCCC[C@@H](N)C(=O)NC(CCc1ccccc1)C(=O)Nc1cnc2ccccc2c1 (mixture of isomers) | inactive | > 40 |  | 
NCC(=O)NC(CCc1ccccc1)C(=O)Nc1ccc2ccccc2c1 (stereo not drawn) (H-Gly-[ξhPhe]-βNA) | inactive |  | Active | 
NCCC(=O)NC(CCc1ccccc1)C(=O)Nc1ccc2ccccc2c1 (stereo not drawn) | inactive |  | Active | 
NCCC[C@H](N)C(=O)N[C@H](CCc1ccccc1)C(=O)Nc1ccc2ccccc2c1 | inactive | 9 (≈ 21.5 µM) |  | Activity (Streptomyces coelicolor [4]): inactive; fold change (FC) (Streptomyces coelicolor [5]): 2.4; Activity (Streptomyces coelicolor [6]): inactive; fold change (FC) (Streptomyces coelicolor [7]): 1.8; fold change (FC) (Streptomyces coelicolor [8]): 7.3; Activity (Streptomyces coelicolor [9]): inactive; fold change (FC) (Streptomyces coelicolor [10]): 3.3; Activity (Streptomyces coelicolor [11]): inactive; fold change (FC) (Streptomyces coelicolor [2]): 7.2; fold change (FC) (Streptomyces coelicolor [12]): 3.5; fold change (FC) (Streptomyces coelicolor [13]): 3; Activity (Streptomyces coelicolor [14]): inactive
NCCC[C@@H](N)C(=O)NC(CCc1ccccc1)C(=O)NCc1ccccc1 (stereo partly drawn) | inactive |  | Active | 
CC(C)C(NC(=O)[C@H](N)CCCN)C(=O)Nc1ccc2ccccc2c1 (stereo partly drawn) | inactive |  | Active | 
NCCC[C@@H](N)C(=O)OC(CCc1ccccc1)C(=O)Nc1ccc2ccccc2c1 (stereo partly drawn) | inactive |  |  | 
NCCCCC(=O)NC(CCc1ccccc1)C(=O)Nc1ccc2ccccc2c1 (stereo not drawn) | inactive |  | Active | 
NCCCCCC(=O)NC(CCc1ccccc1)C(=O)Nc1ccc2ccccc2c1 (stereo not drawn) | inactive |  | Active | 
